inhibition, Activity and IC50 data for 11 molecules are collected here from ChEMBL document CHEMBL4368933, “Structure-activity relationship of leucyladenylate sulfamate analogues as leucyl-tRNA synthetase (LRS)-targeting inhibitors of Mammalian target of rapamycin complex 1 (mTORC1)” (Bioorg Med Chem, 2019).

The target of one experiment is mTORC2 (Homo sapiens) (UniProt P42345+Q6R327+Q9BVC4+Q9BPZ7). The experiment can be described thus: Inhibition of mTORC2 signaling in human HEK293 cells assessed as reduction in leucine-induced AKT phosphorylation at 200 uM preincubated for 50 mins followed by leucine-stimulation and measured after 10 mins by Western blot analysis. In kind it is cell-based. A general note: In western blotting, separated proteins are transferred to a membrane and probed.

Experiment [1] deals with Leucine--tRNA ligase, cytoplasmic (Homo sapiens) (UniProt Q9P2J5). Nature of the experiment: Inhibition of Leucyl-tRNA synthetase-mediated mTORC1 signaling activation in human HEK293 cells assessed as reduction in leucine-induced S6K phosphorylation at 200 uM preincubated for 50 mins followed by leucine-stimulation and measured after 10 mins by Western blot analysis. In kind it is cell-based. Summed up: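 HEK293 cells pretreated with test agent at a fixed 200 µM, alongside rapamycin (100 nM) and leucinol (800 µM) as references. mTORC1 then activated by adding leucine for 10 min. S6K phosphorylation read by Western blot.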

For another experiment, the system named is HEK293. The experiment can be described thus: Effect on leucine-induced AKT levels in human HEK293 cells at 200 uM preincubated for 50 mins followed by leucine-stimulation and measured after 10 mins by Western blot analysis. In kind it is functional, cell-based.
The next experiment relates to MDA-MB-231. Nature of the experiment: Antiproliferative activity against human MDA-MB-231 cells after 72 hrs by SRB assay. In kind it is functional, cell-based. As to conditions: MDA-MB-231, 72 h. Summed up: (§1)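 Colorimetric growth assay with IC50 values derived; etoposide as positive control. Cell lines: A549 (lung cancer), HCT116 (colon cancer), MDA-MB-231 (breast cancer), SK-Hep-1 (liver cancer), SNU638 (stomach cancer), MRC5 (normal lung […]).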
Background: Sulforhodamine B stains cellular protein and so reports cell mass.

For a further experiment, the system named is MRC5. Nature of the experiment: Antiproliferative activity against human MRC5 cells after 72 hrs by SRB assay. Format: cell-based. As to conditions: MRC5, 72 h. The procedure, abridged: as §1
Experiment [2] deals with Leucine--tRNA ligase, cytoplasmic (Homo sapiens) (UniProt Q9P2J5). The experiment can be described thus: Inhibition of Leucyl-tRNA synthetase-mediated mTORC1 signaling activation in human HEK293 cells assessed as reduction in leucine-induced S6K phosphorylation preincubated for 50 mins followed by leucine-stimulation and measured after 10 mins by Western blot analysis. In kind it is cell-based. Summed up:
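HEK293 cells pretreated at 20, 50, 100 and 200 µM. Leucine then added for 10 min to activate mTORC1. Dose dependence of leucine-induced S6K phosphorylation assessed by Western blot.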

Another experiment deals with A549. The experiment can be described thus: Antiproliferative activity against human A549 cells after 72 hrs by SRB assay. In kind it is functional, cell-based. The note with it: A549, 72 h. Summed up:
as §1

The next experiment relates to SK-HEP1. Nature of the experiment: Antiproliferative activity against human SKHEP1 cells after 72 hrs by SRB assay. Format: functional, cell-based. The note with it: SK-HEP1, 72 h. Summed up:
as §1

A further experiment relates to SNU-638. Nature of the experiment: Antiproliferative activity against human SNU638 cells after 72 hrs by SRB assay. In kind it is functional, cell-based. The note with it: SNU-638, 72 h. Summed up:
as §1

The subject of a further experiment is HCT-116. Nature of the experiment: Antiproliferative activity against human HCT116 cells after 72 hrs by SRB assay. Format: functional, cell-based. As to conditions: HCT-116, 72 h. The procedure, abridged: as §1

The source made the active and inactive calls. The calls are words filed in the database; no cut-off is given here.

Sequence of Leucine--tRNA ligase, cytoplasmic (Homo sapiens) (Q9P2J5 whole entry, looked up): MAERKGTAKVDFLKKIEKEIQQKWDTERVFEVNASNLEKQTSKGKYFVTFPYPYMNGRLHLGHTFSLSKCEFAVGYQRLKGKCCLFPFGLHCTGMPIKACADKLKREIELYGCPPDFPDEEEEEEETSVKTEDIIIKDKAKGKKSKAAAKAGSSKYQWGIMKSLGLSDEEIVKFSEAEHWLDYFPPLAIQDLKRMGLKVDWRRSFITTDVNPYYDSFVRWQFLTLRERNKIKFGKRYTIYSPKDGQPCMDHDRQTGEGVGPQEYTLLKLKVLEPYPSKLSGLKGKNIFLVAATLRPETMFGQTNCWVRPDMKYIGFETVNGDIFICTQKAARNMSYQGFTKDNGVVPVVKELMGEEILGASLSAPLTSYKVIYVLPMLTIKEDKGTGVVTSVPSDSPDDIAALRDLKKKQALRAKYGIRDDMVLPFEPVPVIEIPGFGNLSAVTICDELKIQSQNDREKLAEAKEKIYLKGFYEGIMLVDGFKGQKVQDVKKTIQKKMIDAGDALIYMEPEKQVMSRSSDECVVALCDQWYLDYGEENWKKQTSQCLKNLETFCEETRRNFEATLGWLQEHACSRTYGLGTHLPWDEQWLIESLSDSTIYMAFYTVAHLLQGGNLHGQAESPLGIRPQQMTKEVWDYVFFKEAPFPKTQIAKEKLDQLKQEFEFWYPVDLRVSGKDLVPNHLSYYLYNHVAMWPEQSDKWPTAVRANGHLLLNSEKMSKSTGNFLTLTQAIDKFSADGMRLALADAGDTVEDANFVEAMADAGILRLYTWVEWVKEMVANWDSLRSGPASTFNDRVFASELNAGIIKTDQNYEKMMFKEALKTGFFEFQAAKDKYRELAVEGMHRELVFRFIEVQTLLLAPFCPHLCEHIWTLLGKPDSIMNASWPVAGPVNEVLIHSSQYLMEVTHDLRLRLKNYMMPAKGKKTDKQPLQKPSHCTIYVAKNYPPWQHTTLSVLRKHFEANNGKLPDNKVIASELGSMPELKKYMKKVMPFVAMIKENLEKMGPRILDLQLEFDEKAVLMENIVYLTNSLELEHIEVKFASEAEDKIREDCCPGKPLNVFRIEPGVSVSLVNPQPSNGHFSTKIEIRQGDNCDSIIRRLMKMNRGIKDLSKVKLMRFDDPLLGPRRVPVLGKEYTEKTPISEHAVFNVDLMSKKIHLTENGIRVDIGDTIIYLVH

`CC(C)[C@@H](O)[C@H](O)C(=O)NS(=O)(=O)OC[C@@H]1C[C@@H](O)[C@H](n2cnc3c(N)ncnc32)O1`: the inhibition result (on mTORC2 (Homo sapiens); in experiment [1]) was “inactive” in each case. In addition, the outcome in the experiment with HEK293 was inactive.

Consider `CNc1ncnc2c1ncn2[C@@H]1O[C@H](COS(=O)(=O)NC(=O)[C@H](O)[C@@H](O)C(C)C)[C@@H](O)[C@H]1O`, for which the inhibition entry (at mTORC2 (Homo sapiens); in experiment [1]) was “inactive” each time. Moreover, the result in the experiment with HEK293 was inactive.

On to `CC(C)[C@H](O)[C@@H](O)C(=O)NS(=O)(=O)OC[C@H]1O[C@@H](n2cnc3c(N)ncnc32)[C@H](O)[C@@H]1O`, for which the inhibition entry (at mTORC2 (Homo sapiens); in experiment [1]) was “inactive” in each case. Moreover, in the experiment on HEK293, the result was inactive.

For `CC(C)C[C@H](O)C(=O)NS(=O)(=O)OC[C@H]1O[C@@H](n2cnc3c(N)ncnc32)[C@H](O)[C@@H]1O`, the inhibition entry at mTORC2 (Homo sapiens) is “inactive”. The IC50 in the experiment with MDA-MB-231 was found to be 2.61 µM; in the experiment on MRC5 it was 16.6 µM; in the experiment on A549, 1 µM; in the experiment with SK-HEP1 it was 1.76 µM; with SNU-638, 4.5 µM; with HCT-116, 3.47 µM. The inhibition entry in [2] is “Dose-dependent effect”. Further, the inhibition result in experiment [1] was “Active”. In addition, in the experiment with HEK293, the result was inactive.

As for `Nc1ncnc2c1ncn2[C@@H]1O[C@H](COS(=O)(=O)NC(=O)[C@@H](O)[C@H](O)C2CC2)[C@@H](O)[C@@H]1O`, the IC50 in the experiment on MDA-MB-231 is 17.8 µM; in the experiment with MRC5, above 20 µM; in the experiment on A549 it was 6.93 µM; in the experiment on SK-HEP1, 7.26 µM; with SNU-638 it was 5.7 µM; in the experiment with HCT-116 it was 9.14 µM. For the same molecule, the inhibition entry in [1] is “Active”.

Take `CC(C)C[C@H](O)C(=O)NS(=O)(=O)OC[C@H]1O[C@@H](n2cnc3c(=O)[nH]cnc32)[C@H](O)[C@@H]1O`: the IC50 in the experiment with MDA-MB-231, in the experiment with MRC5, in the experiment on A549, in the experiment on SK-HEP1, in the experiment on SNU-638 and with HCT-116 was above 20 µM in each case. For the same molecule, the inhibition result in experiment [1] was “Active”.

For `CC(C)[C@@H](O)[C@H](O)C(=O)NS(=O)(=O)OC[C@H]1O[C@@H](n2cnc3c(N)ncnc32)[C@H](O)[C@@H]1O`, at mTORC2 (Homo sapiens), the inhibition result is “inactive”. In addition, the inhibition entry in experiment [1] was “Active”. Besides, the outcome with HEK293 was inactive.

As to `CC(C)[C@@H](O)[C@H](O)C(=O)NS(=O)(=O)OC[C@H]1O[C@@H](n2cnc3c(N)ncnc32)C[C@@H]1O`, the inhibition entry on mTORC2 (Homo sapiens) is “inactive”. For the same molecule, the IC50 in the experiment with MDA-MB-231 is 6.27 µM; in the experiment with MRC5, above 20 µM; in the experiment on A549, 5.04 µM; in the experiment with SK-HEP1 it was 5.74 µM; in the experiment on SNU-638 it was 4.72 µM; with HCT-116, 6.52 µM. Also, in experiment [2], the inhibition result is “Dose-dependent effect”. Further, the inhibition result in experiment [1] was “Active”. Also, in the experiment with HEK293, the outcome was inactive.

As to `CC(C)[C@@H](O)[C@H](O)C(=O)NS(=O)(=O)OC[C@H]1O[C@@H](n2cnc3c(=O)[nH]cnc32)[C@H](O)[C@@H]1O`, the IC50 in the experiment on MDA-MB-231, with MRC5, in the experiment on A549, with SK-HEP1, with SNU-638 and in the experiment on HCT-116 was above 20 µM throughout. Besides, the inhibition entry in experiment [1] was “Active”.

Consider `CC(C)[C@@H](O)[C@H](O)C(=O)NS(=O)(=O)OC[C@H]1O[C@@H](n2cnc3c(N)nc(I)nc32)[C@H](O)[C@@H]1O`, for which the inhibition entry on mTORC2 (Homo sapiens) was “inactive”. Further, the inhibition entry in experiment [1] is “Active”. Further, the result with HEK293 was inactive.

Take `CC(C)C[C@H](Cl)C(=O)NS(=O)(=O)OC[C@H]1O[C@@H](n2cnc3c(N)nc(Cl)nc32)[C@H](O)[C@@H]1O`: the IC50 in the experiment on MDA-MB-231 was 7.75 µM; in the experiment on MRC5, above 20 µM; with A549, 6.27 µM; in the experiment with SK-HEP1, 5.87 µM; with SNU-638 it was 5.5 µM; in the experiment with HCT-116, 7.51 µM. The inhibition entry in [1] was “Active”.

By IC50 is commonly meant the point on the concentration scale where inhibition reaches its midpoint. The low end stands for inhibition by little substance, the high end for a need for much substance.
